Results as given in ChEMBL document CHEMBL4406880, “Design, synthesis, and bioactivity of dihydropyrimidine derivatives as kinesin spindle protein inhibitors” (Bioorg Med Chem, 2019).

Assays:
Format in all cases: functional
EKVX = assay: Growth inhibition of human EKVX cells assessed as cell viability at 0.001 uM incubated for 48 hrs by sulforhodamine B assay relative to control; conditions: read-out: Activity
SF-539 [1] = assay: Growth inhibition of human SF539 cells assessed as cell viability at 1 uM incubated for 48 hrs by sulforhodamine B assay; conditions: SF-539, 48 h, read-out: Activity
RXF 393 [2] = assay: Growth inhibition of human RXF393 cells assessed as cell viability at 0.1 uM incubated for 48 hrs by sulforhodamine B assay; conditions: RXF 393, 48 h, read-out: Activity
OVCAR-4 = assay: Growth inhibition of human OVCAR4 cells assessed as cell viability at 1 uM incubated for 48 hrs by sulforhodamine B assay; conditions: OVCAR-4, 48 h, read-out: Activity
SNB-75 = assay: Induction of apoptosis in human SNB75 cells assessed as necrosis at 2 uM incubated for 24 hrs by annexin V FITC and propidium iodide based flow cytometry (reference value: 0.44 %)
A498 = assay: Growth inhibition of human A498 cells assessed as cell viability at 100 uM incubated for 48 hrs by sulforhodamine B assay; conditions: A498, 48 h, read-out: Activity
Method in brief: (§1)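 NCI-60 five-dose mode: five tenfold dilutions (0.01, 0.1, 1, 10, 100 µM) are applied for 48 h to cells in RPMI 1640 with 5% FBS at 37 °C. Endpoint is TCA fixation with sulforhodamine B read at 515 nm. % growth comes from the 0 h and control absorbances. GI50 is the concentration giving a 50% reduction in net cell growth.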

M14 = assay: Growth inhibition of human M14 cells assessed as cell viability at 1 uM incubated for 48 hrs by sulforhodamine B assay; conditions: M14, 48 h, read-out: Activity
SF-539 [3] = assay: Growth inhibition of human SF539 cells incubated for 48 hrs by sulforhodamine B assay; conditions: SF-539, 48 h
Method in brief: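 NCI-60 five-dose SRB assay. Cells were exposed for 48 h to tenfold dilutions of 0.01, 0.1, 1, 10 and 100 µM, in RPMI 1640 with 5% FBS. Plates fixed with TCA at the time of drug addition served as the time-zero reference. GI50 is the concentration giving a 50% reduction in net growth. TGI is total growth inhibition. LC50 is a net 50% loss of the initial cells.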

SF-268 = assay: Growth inhibition of human SF268 cells assessed as cell viability at 1 uM incubated for 48 hrs by sulforhodamine B assay; conditions: SF-268, 48 h, read-out: Activity
TK-10 [4] = assay: Growth inhibition of human TK10 cells assessed as cell viability at 100 uM incubated for 48 hrs by sulforhodamine B assay; conditions: TK-10, 48 h, read-out: Activity
ACHN = assay: Growth inhibition of human ACHN cells assessed as cell viability at 0.001 uM incubated for 48 hrs by sulforhodamine B assay relative to control; conditions: read-out: Activity
TK-10 [5] = assay: Growth inhibition of human TK10 cells assessed as cell viability at 0.1 uM incubated for 48 hrs by sulforhodamine B assay; conditions: TK-10, 48 h, read-out: Activity
HOP-92 = assay: Growth inhibition of human HOP92 cells assessed as cell viability at 0.001 uM incubated for 48 hrs by sulforhodamine B assay relative to control; conditions: HOP-92, 48 h, read-out: Activity
PC-3 = assay: Growth inhibition of human PC3 cells assessed as cell viability at 100 uM incubated for 48 hrs by sulforhodamine B assay; conditions: PC-3, 48 h, read-out: Activity
MDA-MB-231 = assay: Growth inhibition of human MDA-MB-231 cells incubated for 48 hrs by sulforhodamine B assay; conditions: MDA-MB-231, 48 h
Method in brief: (§2)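 NCI-60 five-dose SRB assay in RPMI 1640 with 5% FBS, 37 °C, 5% CO2. Compound given at five tenfold dilutions, 0.01–100 µM, for 48 h. Adherent cells fixed with TCA, suspension cells with 16% final TCA. Bound SRB read at 515 nm and growth calculated against time-zero and untreated controls. GI50 taken from dose–response curves as the concentration giving a 50% decrease in net cell growth.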

A549 = assay: Growth inhibition of human A549/ATCC cells assessed as cell viability at 0.1 uM incubated for 48 hrs by sulforhodamine B assay; conditions: A549, 48 h, read-out: Activity; method in brief: as §1
MOLT-4 = assay: Growth inhibition of human MOLT4 cells assessed as cell viability at 100 uM incubated for 48 hrs by sulforhodamine B assay; conditions: MOLT-4, 48 h, read-out: Activity
HCT-116 = assay: Growth inhibition of human HCT116 cells assessed as cell viability at 0.1 uM incubated for 48 hrs by sulforhodamine B assay; conditions: HCT-116, 48 h, read-out: Activity
HCT-15 = assay: Growth inhibition of human HCT15 cells incubated for 48 hrs by sulforhodamine B assay; conditions: HCT-15, 48 h; method in brief: as §1
NCI-H322M = assay: Growth inhibition of human NCI-H322M cells assessed as cell viability at 1 uM incubated for 48 hrs by sulforhodamine B assay; conditions: read-out: Activity
RXF 393 [6] = assay: Growth inhibition of human RXF393 cells assessed as cell viability at 100 uM incubated for 48 hrs by sulforhodamine B assay; conditions: RXF 393, 48 h, read-out: Activity
U-251 = assay: Growth inhibition of human U251 cells assessed as cell viability at 0.1 uM incubated for 48 hrs by sulforhodamine B assay; conditions: U-251, 48 h, read-out: Activity
COLO 205 = assay: Growth inhibition of human COLO205 cells assessed as cell viability at 1 uM incubated for 48 hrs by sulforhodamine B assay; conditions: COLO 205, 48 h, read-out: Activity
SK-OV-3 = assay: Growth inhibition of human SKOV3 cells assessed as cell viability at 1 uM incubated for 48 hrs by sulforhodamine B assay; conditions: SK-OV-3, 48 h, read-out: Activity
NCI/ADR-RES = assay: Growth inhibition of human NCI/ADR-RES cells incubated for 48 hrs by sulforhodamine B assay; method in brief: as §2
DU-145 = assay: Growth inhibition of human DU145 cells incubated for 48 hrs by sulforhodamine B assay; conditions: DU-145, 48 h; method in brief: as §1
[7] = read-out: LC50 (the source's name)
[8] = read-out: pLC50 (the source's name) (converted)

CC1=C(C(=O)OCc2ccccc2)C(c2ccc3c(c2)OCO3)n2c(nc3ccccc32)N1 (racemic)
viability at 0.001 µM (EKVX): 91%
viability at 1 µM (SF-539 [1]): 13%
viability at 0.1 µM (RXF 393 [2]): 90%
viability at 1 µM (OVCAR-4): 61%
Activity (SNB-75): 2.05%
viability at 100 µM (A498): 37%
viability at 1 µM (M14): 30%
GI50 (SF-539 [3]; read-out: GI50): 0.34 µM
LC50 (SF-539 [3]; read-out: LC50): > 100 µM
TGI (SF-539 [3]; read-out: TGI): > 100 µM
GI50 (SF-539 [3]; read-out: pGI50 (converted)): 0.339 µM
LC50 (SF-539 [3]; read-out: pLC50 (converted)): > 100 µM
TGI (SF-539 [3]; read-out: pTGI): > 100 µM
viability at 1 µM (SF-268): 32%
viability at 100 µM (TK-10 [4]): 68%
viability at 0.001 µM (ACHN): 99%
viability at 0.1 µM (TK-10 [5]): 91%
viability at 0.001 µM (HOP-92): 67%
viability at 100 µM (PC-3): 45%
GI50 (MDA-MB-231; read-out: GI50): 85.7 µM
CC50 (MDA-MB-231; [7]): > 100 µM
TGI (MDA-MB-231; read-out: TGI): > 100 µM
GI50 (MDA-MB-231; read-out: pGI50 (converted)): 85.1 µM
CC50 (MDA-MB-231; [8]): > 100 µM
TGI (MDA-MB-231; read-out: pTGI): > 100 µM
viability at 0.1 µM (A549): 99%
viability at 100 µM (MOLT-4): 33%
viability at 0.1 µM (HCT-116): 100%
GI50 (HCT-15; read-out: GI50): 0.37 µM
LC50 (concentration causing 50% net cell kill) (HCT-15; read-out: LC50): > 100 µM
TGI (HCT-15; read-out: TGI): > 100 µM
GI50 (HCT-15; read-out: pGI50 (converted)): 0.372 µM
LC50 (concentration causing 50% net cell kill) (HCT-15; read-out: pLC50 (converted)): > 100 µM
TGI (HCT-15; read-out: pTGI): > 100 µM
viability at 1 µM (NCI-H322M): 48%
viability at 100 µM (RXF 393 [6]): 15%
viability at 0.1 µM (U-251): 96%
viability at 1 µM (COLO 205): 28%
viability at 1 µM (SK-OV-3): 27%
GI50 (NCI/ADR-RES; read-out: GI50): 0.33 µM
CC50 (NCI/ADR-RES; [7]): > 100 µM
TGI (NCI/ADR-RES; read-out: TGI): > 100 µM
GI50 (NCI/ADR-RES; read-out: pGI50 (converted)): 0.331 µM
CC50 (NCI/ADR-RES; [8]): > 100 µM
TGI (NCI/ADR-RES; read-out: pTGI): > 100 µM
GI50 (DU-145; read-out: GI50): 0.59 µM
CC50 (DU-145; [7]): > 100 µM
TGI (DU-145; read-out: TGI): > 100 µM
GI50 (DU-145; read-out: pGI50 (converted)): 0.589 µM
CC50 (DU-145; [8]): > 100 µM
TGI (DU-145; read-out: pTGI): > 100 µM
